Measured values: PMC4955407 (Journal of medicinal chemistry, 2015)

What was measured:
c-Myc–Max(S)/DNA complex = c-Myc–Max(S)/DNA complex (Homo sapiens, UniProt P01106); assay: EMSA, disruption of c-Myc–Max; type: biochemical; details: 100 µM compound, n = 1
Summary of the method: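 His6-tagged proteins were expressed in E. coli BL21DE3(pLysS) with IPTG induction and purified on Ni-NTA under 8 M urea. The tag was removed with TEV protease, giving >95% purity. Each protein at 30 nM was mixed with 30 nM HEX-labelled double-stranded oligonucleotide carrying a c-Myc binding site. Complexes were resolved by gel shift.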

[1] = tested on: HL60 promyelocytic leukemia cells; assay: Cell cycle analysis, propidium iodide; type: cell-based, human; details: HL60, 24 h
c-Myc–Max(S) heterodimer = c-Myc–Max(S) heterodimer (Homo sapiens, UniProt P01106); assay: SPR, c-Myc–Max; type: binding
[2] = tested on: H460 large cell lung cancer cells; assay: Neutral lipid quantification, BODIPY-459/503; type: cell-based; details: H460, 48 h
Summary of the method: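 Sub-confluent H460 cells were treated with test compound for 48 h, then washed, trypsinised and resuspended in PBS. […] was added in PBS at 50 µg/ml, and cells were stained for 30 min at ambient temperature. After three PBS washes, cells were analysed by flow cytometry. Mean fluorescence was expressed as a ratio to untreated controls stained in parallel, from biological triplicates.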

[3] = target: c-Myc–Max heterodimers in HL60 cells (Homo sapiens, UniProt P01106); assay: c-Myc–Max co-immunoprecipitation; type: cell-based; details: HL60, 6 h
Sequence of c-Myc–Max heterodimers in HL60 cells (P01106 whole entry, one chain of several): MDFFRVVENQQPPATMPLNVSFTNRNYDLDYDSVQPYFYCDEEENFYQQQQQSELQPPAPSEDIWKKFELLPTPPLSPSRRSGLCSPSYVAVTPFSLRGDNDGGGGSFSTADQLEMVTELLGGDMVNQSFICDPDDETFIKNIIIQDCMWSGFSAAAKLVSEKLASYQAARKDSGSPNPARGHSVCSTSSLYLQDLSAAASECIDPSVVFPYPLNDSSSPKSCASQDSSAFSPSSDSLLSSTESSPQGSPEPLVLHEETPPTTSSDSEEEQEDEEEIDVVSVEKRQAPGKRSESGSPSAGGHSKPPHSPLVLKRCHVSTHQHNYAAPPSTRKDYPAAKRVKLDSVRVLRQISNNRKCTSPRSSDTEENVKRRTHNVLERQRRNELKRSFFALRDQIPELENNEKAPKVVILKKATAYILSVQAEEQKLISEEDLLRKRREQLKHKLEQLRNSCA
Summary of the method: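 About 5 × 10^6 HL60 cells were exposed to test compound or DMSO vehicle for 6 h. Cells were pelleted at 500 × g, washed in ice-cold PBS and lysed in IP buffer, keeping an input aliquot. Max was immunoprecipitated, and precipitates were washed three times. They were run on 10% SDS-PAGE and immunoblotted with anti-Myc monoclonal 9E10 (1:1000).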

[4] = tested on: NF-κB reporter in HeLa cells; assay: Luciferase reporter, NF-κB binding sites; type: cell-based; details: 6 h
[5] = tested on: c-Myc-dependent reporter (wt-Myc) in HeLa cells; assay: Luciferase reporter, c-Myc binding sites; type: cell-based; details: 6 h
Solubility = type: physicochemical
U266 = details: read-out: Growth inhibition IC50, U266; U266 myeloma, expresses L-Myc; cited from earlier work
[6] = metabolism of the nitro group; cited from earlier work
[7] = target: c-Myc bHLH-ZIP domain;Max(S) (Homo sapiens;Homo sapiens, UniProt P01106-1;P61244-2 353-437;1-151, |); assay: SPR
Max(L) = Max(L) (Homo sapiens, UniProt P61244 1-160); assay: SPR

CCOC(=O)C(=O)Nc1ccc(C(=O)Nc2ccc(C(=O)O)cc2OCC(C)C)cc1OCC(C)C [compound 21, 4-(4-(2-Ethoxy-2-oxoacetamido)-3-isobutoxybenzamido)-3-isobutoxybenzoic acid]
EMSA screening, disruption of c-Myc–Max(S)/DNA binding (c-Myc–Max(S)/DNA complex): complete disruption

CC(C)COc1cc(C(=O)O)ccc1NC(=O)c1ccc([N+](=O)[O-])c(OCC(C)C)c1 [4aa, 3-Isobutoxy-4-(3-isobutoxy-4-nitrobenzamido)benzoic acid]
EMSA screening, disruption of c-Myc–Max(S)/DNA binding (c-Myc–Max(S)/DNA complex): potent activity

Methyl 3-benzyloxy-4-(3-isobutoxy-4-nitrobenzamido)benzoate [14ca]
EMSA screening, disruption of c-Myc–Max(S)/DNA binding (c-Myc–Max(S)/DNA complex): modest inhibitory activities

CC(C)COc1cc(C(=O)O)ccc1NC(=O)c1ccc([N+](=O)[O-])c(OCc2ccccc2)c1 [4ca, 3-Isobutoxy-4-(3-benzyloxy-4-nitrobenzamido)benzoic acid]
EMSA screening, disruption of c-Myc–Max(S)/DNA binding (c-Myc–Max(S)/DNA complex): complete disruption

CC(C)COc1cc(C(=O)O)ccc1NC(=O)c1ccc([N+](=O)[O-])c(OCc2cccc3ccccc23)c1 [4da, 3-Isobutoxy-4-(3-(naphthalen-1-ylmethoxy)-4-nitrobenzamido)benzoic acid]
EMSA screening, disruption of c-Myc–Max(S)/DNA binding (c-Myc–Max(S)/DNA complex): potent activity
Cell cycle arrest [1]: promoted a G0/G1 arrest
Kd (c-Myc–Max(S) heterodimer): ~10 µM
Kd by SPR, pre-formed heterodimers (c-Myc–Max(S) heterodimer; c-Myc–Max(S) heterodimers pre-formed before addition of compound (Figure 4E)): somewhat higher Kd
Neutral lipid accumulation [2]: increase in neutral lipid stores
c-Myc–Max association by co-IP [3]: remain largely intact
Luciferase activity, NF-kB vector [4]: no inhibition of luciferase was observed
Luciferase activity, wt-c-Myc vector [5]: dose-dependent inhibition of luciferase

CC(C)COc1nc(C(=O)O)ccc1NC(=O)c1ccc([N+](=O)[O-])c(OCC(C)C)n1 [compound 16, 6-Isobutoxy-5-(6-isobutoxy-5-nitropicolinamido)picolinic acid]
EMSA screening, disruption of c-Myc–Max(S)/DNA binding (c-Myc–Max(S)/DNA complex): complete disruption

COC(=O)c1ccc(NC(=O)c2ccc([N+](=O)[O-])c(OC(C)C)c2)c(OCC(C)C)c1 [14ba, Methyl 3-isobutoxy-4-(3-isopropoxy-4-nitrobenzamido)benzoate]
EMSA screening, disruption of c-Myc–Max(S)/DNA binding (c-Myc–Max(S)/DNA complex): modest inhibitory activities
Solubility (Solubility): poor solubilities

CC(C)COc1cc(C(=O)O)ccc1NC(=O)c1ccc([N+](=O)[O-])c(OCC(C)C)n1 [compound 15, 3-Isobutoxy-4-(6-isobutoxy-5-nitropicolinamido)benzoic acid]
EMSA screening, disruption of c-Myc–Max(S)/DNA binding (c-Myc–Max(S)/DNA complex): complete disruption

CCc1ccc(/C=C2\SC(=S)NC2=O)cc1 [10058-F4, reference compound]
Cell cycle arrest [1]: promoted a G0/G1 arrest
IC50 (U266): ~100 µM
c-Myc–Max association by co-IP [3]: abrogated c-Myc’s association with Max

O=[N+]([O-])c1ccc(Nc2ccccc2-c2ccccc2)c2nonc12 [compound 2, reference compound]
Half-life [6]: short half-life
Neutral lipid accumulation [2]: increase in neutral lipid stores
Luciferase activity, NF-kB vector [4]: no inhibition of luciferase was observed
Luciferase activity, wt-c-Myc vector [5]: dose-dependent inhibition of luciferase

B1: E-box SPR oligonucleotide (dsDNA)
DNA 1: TGAAGCAGACCACGTGGTCGTCTTCA
DNA 2: TGAAGACGACCACGTGGTCTGCTTCA
binding result [7]: binds
binding result (Max(L)): binds
